# Screening results from PubChem.
# An excerpt weighted towards active compounds, which were near 3.9% of everything screened.
# SR-BI DiI-HDL act = activators of SR-BI mediated DiI-HDL uptake, primary screen, ldlA[mSR-BI] CHO cells, DiI fluorescence | 3 h; 100 = double the neutral-control signal | hit rate 0.096% among 320,000 | activation, % at 12.5 µM;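 active = mean replicate activation of at least 60% and every replicate at or above 60%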;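 note: 0% = median plate neutral-control signal and 100% = twice that signal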
#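 Material – SR-BI-overexpressing, LDLR-lacking CHO cells · Medium – BSA-supplemented, HEPES-buffered Ham's F12, pH 7.4 · Doses – single concentration · Times – compound with DiI-HDL co-incubation, 3 h at 37 °C · Measured by – bottom-read fluorescence, 550/595 nm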
# ABCB6 inh MLPCN = ABCB6 transporter inhibitors, primary screen, K562-ABCB6 cells, flow cytometry, MLPCN library; hit rate 0.19% among 360,000; fluorescence ratio to DMSO, % at 10 µM; ATP-binding cassette sub-family B member 6 (Homo sapiens), Q9NP58; K562-ABCB6 porphyrin accumulation, 1 h; stronger effect = lower value;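 active = fluorescence ratio to DMSO below 75%, the collection mean minus 3 SD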;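 note: signal is porphyrin accumulated inside mitochondria; 100% equals median channel fluorescence of DMSO control wells; lower ratio means ABCB6 inhibition with less porphyrin fluorescence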
# Target sequence (Q9NP58 whole entry, looked up): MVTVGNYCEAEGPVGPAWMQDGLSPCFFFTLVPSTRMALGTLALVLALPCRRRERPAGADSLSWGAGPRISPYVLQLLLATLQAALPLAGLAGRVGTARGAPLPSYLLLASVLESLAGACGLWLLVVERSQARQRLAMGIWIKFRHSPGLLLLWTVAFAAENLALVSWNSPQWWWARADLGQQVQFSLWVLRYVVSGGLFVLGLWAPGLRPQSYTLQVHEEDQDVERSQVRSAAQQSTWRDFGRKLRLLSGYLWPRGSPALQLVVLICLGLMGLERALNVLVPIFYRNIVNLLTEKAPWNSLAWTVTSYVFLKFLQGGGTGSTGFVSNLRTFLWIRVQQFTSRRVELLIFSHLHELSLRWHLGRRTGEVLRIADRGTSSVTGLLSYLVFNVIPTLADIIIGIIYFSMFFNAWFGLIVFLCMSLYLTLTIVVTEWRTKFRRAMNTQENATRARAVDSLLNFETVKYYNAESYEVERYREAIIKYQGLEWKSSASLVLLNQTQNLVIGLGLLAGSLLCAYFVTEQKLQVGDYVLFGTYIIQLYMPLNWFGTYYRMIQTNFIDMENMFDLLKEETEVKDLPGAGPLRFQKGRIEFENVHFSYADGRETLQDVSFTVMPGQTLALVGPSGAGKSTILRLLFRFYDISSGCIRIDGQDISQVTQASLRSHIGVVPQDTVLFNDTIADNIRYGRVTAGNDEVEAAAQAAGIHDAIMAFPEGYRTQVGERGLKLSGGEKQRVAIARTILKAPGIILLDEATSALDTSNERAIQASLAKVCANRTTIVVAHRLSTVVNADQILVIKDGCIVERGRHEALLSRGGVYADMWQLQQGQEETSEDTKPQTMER
# HIF activator = HIF pathway transcriptional activators, primary screen, cell-based, U2OS HRE-luciferase, luminescence; U2OS HRE-luciferase reporter; normalized: DMSO 0%, desferrioxamine 100%; activation, % at 7.5 µM (by protocol); hit rate 0.32% among 300,000; AID 1910, 2009;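 active = mean activation of at least 10% of the iron chelator positive control signal, with at least half of replicates also reaching 10%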
# SR-BI DiI inh = inhibitors of SR-BI mediated HDL lipid uptake, primary screen, ldlA[mSR-BI] cells, fluorescence, single point. hit rate 0.96% among 320,000. inhibition, % at 12.5 µM. ldlA[mSR-BI] CHO cells, DiI-HDL uptake fluorescence, 3 h;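 active = mean replicate inhibition of at least 70% and a set share of replicates each scoring 70 or more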;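 note: 0% = median of neutral control wells and 100% = median of positive control wells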
# FXN GAA850 act = FXN promoter activators, primary screen, cell-based, luciferase luminescence, HEK293 lucGAA850; HEK293 lucGAA850 FXN promoter luciferase reporter, 24 h; percent of 10 µM SAHA response; activation, % at 6 µM; hit rate 0.56% among 360,000;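 active = activation above the average of all compounds screened plus 3 SD, cutoff fixed separately per campaign, cut at about 7.5% in these data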;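 note: 0% = DMSO wells and 100% = 10 µM SAHA wells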
# AHR act = AHR activators, primary screen, cell-based, luminescence, luciferase reporter, human; Aryl hydrocarbon receptor (Homo sapiens), P35869; AHR-responsive luciferase reporter cells; activation, % at 5 µM; hit rate 2.5% among 320,000; AID 2796, 2010; in the data active = activation above about 47%;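 note: 0% = vehicle wells and 100% = reference agonist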
# An asterisk follows results filed as active; u = inconclusive; x = no result given.
SMILES,SR-BI DiI-HDL act,ABCB6 inh MLPCN,HIF activator,SR-BI DiI inh,FXN GAA850 act,AHR act
COc1cc(OC)cc(C(=O)OCC(=O)NCc2ccc3c(c2)OCO3)c1,-2.1,107.0,-0.6,2.1,1.6,-2.1
CCOc1ccc(NS(=O)(=O)c2ccc3[nH]cc(C(=O)NCCOC)c(=O)c3c2)cc1,19.1,89.0,-36.6,-19.1,-0.3,1.7
COc1ccccc1N(CC(=O)NC1CCCCC1)S(C)(=O)=O,-0.4,101.0,93.6*,0.4,0.1,3.0
O=C(Nc1ccc([N+](=O)[O-])cc1)/C(=C/c1cccc([N+](=O)[O-])c1)NC(=O)C1CCCCC1,x,100.0,-0.5,x,-6.3,-3.0
O=C(N/N=C/c1ccccc1)c1ccc(CN2C(=O)c3cccc4cccc2c34)cc1,-7.4,98.0,0.2,7.4,2.2,13.4
COc1cccc(/C=N/Nc2nc3ccccc3n3cnnc23)c1,-19.5,101.0,360.2*,19.5,-3.0,57.5*
CCOC(=O)C(C(=O)OCC)N(C#N)c1nc(OC)nc(N(C)C)n1,-14.1,85.0,-0.2,14.1,-2.3,-2.1
COc1cc2c(cc1NC(=O)Nc1ccc(F)cc1)oc1ccccc12,-71.6,102.0,0.3,u,-2.3,66.0*
CCCCCCCOC(=O)C[N+](C)(C)CCOC1CC2CCC1(C)C2(C)C (configuration not stated),68.8*,104.0,-0.8,-68.8,3.5,x
COc1ccc(NC(=O)C2Cc3ccccc3CN2C(=O)c2ccco2)cc1 (configuration not stated),-4.0,100.0,-12.0,4.0,1.4,0.8
CCOc1ccc(OCC)c(NC(=O)C2CCN(S(=O)(=O)c3cccc4nonc34)CC2)c1,-42.9,96.0,-0.2,42.9,-0.2,3.0
O=C(Cc1c(F)cccc1Cl)NNC(=O)Nc1ccc2c(c1)OCO2,x,101.0,0.8,-38.2,-0.7,52.9*
O=C(NCc1cccnc1)c1ccc(COc2ccc(Cl)cc2Cl)o1,3.3,99.0,-1.1,-3.3,0.1,19.8
O=C(Nc1cccc(NC(=O)c2ccc(F)cc2)c1)c1ccc(F)cc1,-76.2,94.0,-0.5,76.2*,1.6,15.9
COc1ccc(-c2cn3c(C)c(C(=O)Nc4ccncc4)sc3n2)cc1,-83.4,92.0,-0.1,83.4*,-1.1,-6.2
COc1ccc(S(=O)(=O)N2CCC(c3cc(-c4cccc5ccccc45)n[nH]3)CC2)cc1,-2.9,98.0,11.2*,2.9,-0.6,7.2
O=C1c2ccccc2C(=O)c2c(Nc3ccc(CCO)cc3)ccc(O)c21,-93.3,96.0,-14.8,93.3*,1.6,68.5*
Cn1ccsc1=NC(=O)c1ccc(Cl)c([N+](=O)[O-])c1,-19.2,94.0,-0.2,19.2,3.6,68.0*
O=[N+]([O-])c1cccc(-c2csc(N/N=C/c3cccc(O)c3)n2)c1,-101.4,97.0,1.3,101.3*,1.6,73.5*
CCN(CC)C(=O)Cn1cc(C(=O)C(=O)NCCCN2CCOCC2)c2ccccc21,x,93.0,-0.4,-20.6,-0.3,6.0
CCn1nc(C)c(/C=N/NC(=O)Cn2nccc2C)c1C,-3.1,101.0,1.9,3.1,5.0,3.2
CC(C)N(Cc1nc(-c2ccc3c(c2)OCO3)no1)Cc1nccn1C,43.9,96.0,0.3,-43.9,1.0,60.7*
CCCSc1nc(=O)n2cc(C)ccc2n1,20.0,101.0,0.8,-20.0,2.8,-3.9
COc1cccc(-c2c(C(=O)N/N=C(\C)c3cccnc3)nnn2-c2nonc2N)c1,45.5,98.0,x,-45.5,1.5,61.7*
CCOC(=O)c1c(C)n(C)c2ccc(OCC(O)CN3C(=O)c4ccccc4S3(=O)=O)cc12 (configuration not stated),-0.2,35.0*,x,0.2,1.7,18.1
SMILES,SR-BI DiI-HDL act,ABCB6 inh MLPCN,HIF activator,SR-BI DiI inh,FXN GAA850 act,AHR act
CCCCc1c(C)nc(Nc2ccc(OC)cc2)[nH]c1=O,60.3*,110.0,0.7,-60.3,-1.1,-3.2
CCOc1ccc(NC(C)c2cc(Cl)ccc2O)cc1 (configuration not stated),-12.2,95.0,-0.2,12.2,-3.3,5.4
C=CCn1cc(/C=N/Nc2nc3ccccc3[nH]2)c2ccccc21,-38.9,92.0,3.4,38.9,5.5,145.7*
COc1ccc(C(=O)n2nc(C)cc2Nc2ccccc2)cc1,-76.5,x,2.0,76.6*,-0.9,16.2
COc1cc(C2Nc3cc(C)c(C)cc3NC3=C2C(=O)CC(C)(C)C3)ccc1OC(C)=O (configuration not stated),-25.6,102.0,-2.4,25.6,-0.7,61.0*
O=C(NC(=S)Nc1ccccc1O)c1cncc(Br)c1,-22.7,110.0,0.9,22.7,3.9,53.5*
C/C(=N/NC(=O)OC(C)(C)C)c1ccco1,21.8,100.0,1.9,-21.8,4.0,5.0
FC(F)(F)COc1nc(N/N=C/c2cccnc2)nc(N2CCCCC2c2ccccn2)n1 (configuration not stated),-24.3,96.0,-0.5,24.3,-0.1,20.1
CCC(=O)Nc1ccc(-c2cc(-c3ccccc3)nc(-c3ccc(NC(=O)CC)cc3)n2)cc1,102.6*,95.0,-2.2,-102.6,-1.9,23.9
Oc1ccc2c(c1)oc1cc(O)ccc12,-7.1,96.0,0.6,7.1,0.7,3.9
COc1cc(Nc2nc(-c3ccccc3)c3cc(C)ccc3n2)cc(OC)c1OC,-71.9,97.0,-0.3,71.9*,-3.3,17.8
Cc1ccc(C(OCCN(C)C)c2cccc(C(F)(F)F)c2)cc1 (configuration not stated),32.4,100.0,-0.6,-32.4,-2.5,-5.3
Cc1cc([N+](=O)[O-])nn1Cc1ccc(C(=O)N/N=C/c2ccc(F)cc2)cc1,x,100.0,-0.1,x,0.3,1.5
CCOc1cc(Br)cc(/C=N/NC(=O)c2cccnc2)c1O,-80.3,99.0,9.3,80.3*,-6.8,34.5
Cc1cccc(-c2nc3ccccc3c(=O)n2NC(=O)c2cccs2)c1,19.4,92.0,-0.2,-19.4,-0.8,9.2
Nn1c(-c2cccs2)nc2sc3c(c2c1=O)CCCC3,-19.8,101.0,1.7,19.8,3.8,58.1*
